Active and inactive are the calls of the source. The rule behind the calls is not given here.
Legend:
[1] = biological target: T1, ALK tyrosine kinase receptor (Homo sapiens, UniProt Q9UM73); assay: Induction of ALK degradation in human NCI-H3122 cells after 16 hrs by immunoblot method; type: cell-based
Summary of the method: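 H3122 and Karpas 299 cells were given a dose titration for 16 h. ALK and Aurora A were then read by immunoblot. DC50 was calculated from the titrations, two independent experiments.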
Target sequence in this assay (Q9UM73 whole entry): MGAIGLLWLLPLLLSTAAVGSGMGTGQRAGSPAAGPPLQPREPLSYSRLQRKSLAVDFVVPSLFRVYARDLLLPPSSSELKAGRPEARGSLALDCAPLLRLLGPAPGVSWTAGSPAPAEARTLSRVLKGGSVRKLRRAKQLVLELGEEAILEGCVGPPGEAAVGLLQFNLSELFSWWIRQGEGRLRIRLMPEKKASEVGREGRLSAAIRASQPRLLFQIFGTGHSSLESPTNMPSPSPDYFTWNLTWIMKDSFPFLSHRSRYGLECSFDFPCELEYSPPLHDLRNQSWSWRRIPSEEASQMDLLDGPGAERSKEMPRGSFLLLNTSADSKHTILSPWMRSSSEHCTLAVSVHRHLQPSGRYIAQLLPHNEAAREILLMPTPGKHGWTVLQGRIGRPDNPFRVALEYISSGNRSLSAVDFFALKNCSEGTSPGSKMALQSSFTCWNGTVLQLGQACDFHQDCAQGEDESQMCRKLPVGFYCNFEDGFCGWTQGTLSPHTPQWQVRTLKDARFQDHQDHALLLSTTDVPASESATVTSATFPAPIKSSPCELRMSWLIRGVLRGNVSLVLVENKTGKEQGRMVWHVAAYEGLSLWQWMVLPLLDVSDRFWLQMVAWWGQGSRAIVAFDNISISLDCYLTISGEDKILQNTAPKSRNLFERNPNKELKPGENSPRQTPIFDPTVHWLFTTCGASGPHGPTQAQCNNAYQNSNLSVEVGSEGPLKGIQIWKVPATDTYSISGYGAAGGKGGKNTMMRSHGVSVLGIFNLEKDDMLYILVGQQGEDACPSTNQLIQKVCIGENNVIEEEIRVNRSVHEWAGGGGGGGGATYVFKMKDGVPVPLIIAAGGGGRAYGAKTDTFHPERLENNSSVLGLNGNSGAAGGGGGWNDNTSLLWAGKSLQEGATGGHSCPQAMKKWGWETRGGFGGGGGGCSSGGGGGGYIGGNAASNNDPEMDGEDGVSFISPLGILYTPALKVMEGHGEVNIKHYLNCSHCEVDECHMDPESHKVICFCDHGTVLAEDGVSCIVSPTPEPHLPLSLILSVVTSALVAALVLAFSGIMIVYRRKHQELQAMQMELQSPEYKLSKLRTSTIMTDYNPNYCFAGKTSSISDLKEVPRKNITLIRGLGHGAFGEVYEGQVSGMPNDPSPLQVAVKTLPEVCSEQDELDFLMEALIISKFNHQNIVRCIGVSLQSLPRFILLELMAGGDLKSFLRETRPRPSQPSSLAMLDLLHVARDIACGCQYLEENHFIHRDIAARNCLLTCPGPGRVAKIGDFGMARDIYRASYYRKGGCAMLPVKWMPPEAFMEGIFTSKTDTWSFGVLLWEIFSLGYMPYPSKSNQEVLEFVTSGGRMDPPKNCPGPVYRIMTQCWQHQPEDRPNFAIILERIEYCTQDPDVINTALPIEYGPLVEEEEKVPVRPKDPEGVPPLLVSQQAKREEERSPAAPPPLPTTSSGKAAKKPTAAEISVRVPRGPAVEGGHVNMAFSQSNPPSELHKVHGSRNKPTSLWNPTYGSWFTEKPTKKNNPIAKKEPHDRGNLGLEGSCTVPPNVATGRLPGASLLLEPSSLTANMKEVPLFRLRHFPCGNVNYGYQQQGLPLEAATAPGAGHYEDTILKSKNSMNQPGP

[2] = biological target: T1, ALK tyrosine kinase receptor; assay: Induction of ALK degradation in human NCI-H3122 cells at 250 nM after 4 hrs by immunoblot method; type: cell-based
Target sequence in this assay (Q9UM73 19-1620 limits assumed): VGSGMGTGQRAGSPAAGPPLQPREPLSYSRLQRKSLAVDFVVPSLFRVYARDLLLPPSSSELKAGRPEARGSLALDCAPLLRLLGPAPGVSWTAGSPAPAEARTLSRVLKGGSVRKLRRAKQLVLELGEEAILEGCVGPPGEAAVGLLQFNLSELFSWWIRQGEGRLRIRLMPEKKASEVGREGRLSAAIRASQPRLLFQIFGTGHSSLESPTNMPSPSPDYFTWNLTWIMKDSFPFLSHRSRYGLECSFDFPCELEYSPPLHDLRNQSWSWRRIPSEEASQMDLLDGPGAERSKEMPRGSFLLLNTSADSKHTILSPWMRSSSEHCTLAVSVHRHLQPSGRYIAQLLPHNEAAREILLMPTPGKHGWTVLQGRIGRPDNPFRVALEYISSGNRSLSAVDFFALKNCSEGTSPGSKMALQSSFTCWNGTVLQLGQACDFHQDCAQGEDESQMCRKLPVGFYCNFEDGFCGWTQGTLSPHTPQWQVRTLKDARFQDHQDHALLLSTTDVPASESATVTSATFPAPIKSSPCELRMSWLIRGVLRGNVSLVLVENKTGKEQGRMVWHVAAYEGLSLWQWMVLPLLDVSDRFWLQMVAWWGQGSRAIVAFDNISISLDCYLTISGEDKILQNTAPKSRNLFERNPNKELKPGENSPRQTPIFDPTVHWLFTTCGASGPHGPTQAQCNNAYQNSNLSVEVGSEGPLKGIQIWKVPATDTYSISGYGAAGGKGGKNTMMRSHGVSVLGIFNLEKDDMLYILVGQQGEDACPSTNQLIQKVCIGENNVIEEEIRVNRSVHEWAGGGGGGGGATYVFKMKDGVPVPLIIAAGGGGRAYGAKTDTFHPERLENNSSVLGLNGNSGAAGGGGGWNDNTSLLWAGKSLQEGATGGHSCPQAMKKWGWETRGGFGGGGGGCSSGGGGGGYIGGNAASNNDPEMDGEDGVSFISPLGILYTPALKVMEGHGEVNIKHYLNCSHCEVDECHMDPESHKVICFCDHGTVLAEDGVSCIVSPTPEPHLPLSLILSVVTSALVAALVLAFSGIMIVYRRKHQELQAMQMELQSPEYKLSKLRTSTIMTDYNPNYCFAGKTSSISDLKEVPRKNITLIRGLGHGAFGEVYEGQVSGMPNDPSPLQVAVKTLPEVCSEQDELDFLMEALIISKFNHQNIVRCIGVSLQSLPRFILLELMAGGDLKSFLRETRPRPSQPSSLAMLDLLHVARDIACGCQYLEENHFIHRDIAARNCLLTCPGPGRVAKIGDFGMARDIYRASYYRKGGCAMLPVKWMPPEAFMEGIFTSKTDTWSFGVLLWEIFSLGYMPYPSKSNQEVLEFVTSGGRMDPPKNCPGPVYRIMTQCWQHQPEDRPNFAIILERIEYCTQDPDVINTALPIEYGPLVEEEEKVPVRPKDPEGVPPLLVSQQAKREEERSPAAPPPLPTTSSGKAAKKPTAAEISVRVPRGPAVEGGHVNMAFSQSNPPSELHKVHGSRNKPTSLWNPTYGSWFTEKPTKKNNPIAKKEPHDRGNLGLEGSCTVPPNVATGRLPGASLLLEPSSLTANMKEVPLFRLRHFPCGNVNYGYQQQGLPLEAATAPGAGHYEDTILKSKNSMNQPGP

[3] = biological target: T1, ALK tyrosine kinase receptor; assay: Induction of ALK degradation in human KARPAS299 cells at 250 nM after 8 hrs by immunoblot method; type: cell-based
Target sequence in this assay (Q9UM73 19-1620 limits assumed): as above

[4] = biological target: T1, ALK tyrosine kinase receptor; assay: Induction of ALK degradation in human NCI-H3122 cells at 250 nM after 16 hrs in presence of […] inhibitor MLN4924 by immunoblot method; type: cell-based
Target sequence in this assay (Q9UM73 19-1620 limits assumed): as above

[5] = biological target: T2, Aurora kinase A (Homo sapiens) (UniProt O14965); assay: Induction of aurora A degradation in human NCI-H3122 cells at 250 nM after 16 hrs in presence of […] inhibitor MLN4924 by immunoblot method; type: cell-based
T2 sequence (whole entry): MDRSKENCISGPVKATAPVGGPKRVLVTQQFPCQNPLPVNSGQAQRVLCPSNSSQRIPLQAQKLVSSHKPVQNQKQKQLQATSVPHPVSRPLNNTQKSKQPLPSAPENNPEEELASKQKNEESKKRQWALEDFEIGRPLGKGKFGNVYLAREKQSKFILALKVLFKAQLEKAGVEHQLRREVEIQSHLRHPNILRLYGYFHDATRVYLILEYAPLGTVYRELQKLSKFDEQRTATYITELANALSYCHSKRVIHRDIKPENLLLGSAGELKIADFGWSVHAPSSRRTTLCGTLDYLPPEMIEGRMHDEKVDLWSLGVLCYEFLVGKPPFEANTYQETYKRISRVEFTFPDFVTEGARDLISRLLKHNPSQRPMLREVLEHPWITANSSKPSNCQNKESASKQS

[6] = biological target: T2, Aurora kinase A (Homo sapiens); assay: Induction of aurora A degradation in human KARPAS299 cells at 250 nM after 16 hrs in presence of […] inhibitor MLN4924 by immunoblot method; type: cell-based
[7] = biological target: T1, ALK tyrosine kinase receptor; assay: Induction of ALK degradation in human NCI-H3122 cells at 250 nM after 16 hrs in presence of pomalidomide by immunoblot method; type: cell-based
Target sequence in this assay (Q9UM73 19-1620 limits assumed): as the sequence (Q9UM73 19-1620 limits assumed) above

[8] = biological target: T1, ALK tyrosine kinase receptor; assay: Induction of ALK degradation in human KARPAS299 cells at 250 nM after 16 hrs in presence of ALK inhibitor LDK378 by immunoblot method; type: cell-based
Target sequence in this assay (Q9UM73 19-1620 limits assumed): as the sequence (Q9UM73 19-1620 limits assumed) above

[9] = species on record: Homo sapiens; assay: Antiproliferative activity against human CHLA20 cells after 72 hrs in presence of ABCB1 inhibitor tariquidar by CellTiter-Glo luminescent cell viability assay; type: functional, cell-based
[10] = tested on: SH-SY5Y; assay: Antiproliferative activity against human SH-SY5Y cells after 72 hrs in presence of ABCB1 inhibitor tariquidar by CellTiter-Glo luminescent cell viability assay; type: functional, cell-based
[11] = biological target: T1, ALK tyrosine kinase receptor; assay: Induction of ALK degradation in human Kelly cells after 16 hrs by immunoblot method; type: cell-based
Summary of the method: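 Kelly neuroblastoma cells (ABCB1-low) were given a 16 hr dose titration. ALK and Aurora A were then read by western blot. DC50 was determined from two independent experiments.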
Target sequence in this assay (Q9UM73 whole entry): as the sequence (Q9UM73 whole entry) above

[12] = biological target: T1, ALK tyrosine kinase receptor; assay: Induction of ALK degradation in human Kelly cells at 100 nM after 8 hrs by immunoblot method; type: cell-based
Summary of the method: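 Kelly cells were treated with 100 nM compound for varying times and lysed at each time point. ALK levels were read by immunoblot.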
Target sequence in this assay (Q9UM73 19-1620 limits assumed): as the sequence (Q9UM73 19-1620 limits assumed) above

[13] = biological target: T2, Aurora kinase A (Homo sapiens); assay: Induction of aurora A degradation in human Kelly cells at 100 nM after 16 hrs in presence of proteasome inhibitor carfilzomib by immunoblot method; type: cell-based
Summary of the method: (§1)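 Cells were pre-treated for 2 h with DMSO, carfilzomib, MLN4924 or pomalidomide, then treated with compound for 16 h, with immunoblot read-out. CHLA20 cells also received 125 nM tariquidar throughout.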

[14] = biological target: T2, Aurora kinase A (Homo sapiens); assay: Induction of aurora A degradation in human CHLA20 cells at 100 nM after 16 hrs in presence of proteasome inhibitor carfilzomib and ABCB1 inhibitor tariquidar by immunoblot method; type: cell-based; summary of the method: as §1
[15] = biological target: T2, Aurora kinase A (Homo sapiens); assay: Induction of aurora A degradation in human Kelly cells at 100 nM after 16 hrs in presence of […] inhibitor MLN4924 by immunoblot method; type: cell-based; summary of the method: as §1
[16] = biological target: T2, Aurora kinase A (Homo sapiens); assay: Induction of aurora A degradation in human CHLA20 cells at 100 nM after 16 hrs in presence of […] inhibitor MLN4924 and ABCB1 inhibitor tariquidar by immunoblot method; type: cell-based; summary of the method: as §1
[17] = biological target: T1, ALK tyrosine kinase receptor; assay: Induction of ALK degradation in human Kelly cells at 100 nM after 16 hrs in presence of pomalidomide by immunoblot method; type: cell-based
Summary of the method: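 Kelly cells were pre-treated for 2 h with DMSO, carfilzomib, MLN4924, pomalidomide, TAE684 or LDK378. Degrader treatment followed for 16 h, and ALK was read by immunoblot.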

[18] = biological target: T1, ALK tyrosine kinase receptor; assay: Induction of ALK degradation in human CHLA20 cells at 100 nM after 16 hrs in presence of ALK inhibitor TAE684 and ABCB1 inhibitor tariquidar by immunoblot method; type: cell-based
Summary of the method: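 CHLA20 cells were kept with 125 nM tariquidar and pre-treated for 2 h with DMSO, carfilzomib, MLN4924, pomalidomide, TAE684 or LDK378. A 16 h degrader treatment followed, with immunoblot readout of ALK.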

[19] = biological target: T1, ALK tyrosine kinase receptor; assay: Induction of ALK degradation in human CHLA20 cells assessed as decrease in ALK phosphorylation at Y1507 at 50 to 250 nM after 16 hrs in presence of ABCB1 inhibitor tariquidar by immunoblot method; type: cell-based
Summary of the method: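 CHLA20 neuroblastoma cells (ABCB1-high) were co-treated with 125 nM tariquidar throughout. They were dose-titrated for 16 hours and read by immunoblot.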

[20] = biological target: Focal adhesion kinase 1 (Homo sapiens) (UniProt Q05397); assay: Induction of PTK2 degradation in human KARPAS299 cells at 0.01 to 1 uM after 16 hrs by immunoblot method; type: cell-based
[21] = biological target: Focal adhesion kinase 1 (Homo sapiens) (UniProt Q05397); assay: Induction of PTK2 degradation in human NCI-H3122 cells at 0.01 to 1 uM after 16 hrs by immunoblot method; type: cell-based
[22] = biological target: Ribosomal protein S6 kinase alpha-1 (Homo sapiens) (UniProt Q15418); assay: Induction of RPS6KA1 degradation in human NCI-H3122 cells at 0.01 to 1 uM after 16 hrs by immunoblot method; type: cell-based
Chain of Ribosomal protein S6 kinase alpha-1 (Homo sapiens) (Q15418 whole entry): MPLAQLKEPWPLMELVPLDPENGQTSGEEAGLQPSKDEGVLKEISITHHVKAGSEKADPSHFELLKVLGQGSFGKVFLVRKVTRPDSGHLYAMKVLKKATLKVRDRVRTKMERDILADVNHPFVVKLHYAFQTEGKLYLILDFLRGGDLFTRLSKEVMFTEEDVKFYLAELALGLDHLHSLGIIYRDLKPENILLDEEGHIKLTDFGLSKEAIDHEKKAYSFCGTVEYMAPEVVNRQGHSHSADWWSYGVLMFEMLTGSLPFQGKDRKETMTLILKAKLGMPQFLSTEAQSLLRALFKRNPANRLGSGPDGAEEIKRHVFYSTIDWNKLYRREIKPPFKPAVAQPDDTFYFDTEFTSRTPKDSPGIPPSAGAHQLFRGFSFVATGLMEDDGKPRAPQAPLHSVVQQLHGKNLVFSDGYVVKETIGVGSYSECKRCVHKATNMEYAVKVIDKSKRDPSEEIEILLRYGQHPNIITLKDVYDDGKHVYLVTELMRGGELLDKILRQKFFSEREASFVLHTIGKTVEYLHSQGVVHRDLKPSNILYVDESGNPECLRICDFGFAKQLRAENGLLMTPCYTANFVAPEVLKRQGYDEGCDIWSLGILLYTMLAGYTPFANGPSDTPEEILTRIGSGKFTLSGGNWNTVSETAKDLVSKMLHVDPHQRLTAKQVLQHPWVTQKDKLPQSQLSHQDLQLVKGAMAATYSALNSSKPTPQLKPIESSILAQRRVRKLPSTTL

[23] = biological target: Tyrosine-protein kinase Fer (Homo sapiens) (UniProt P16591); assay: Induction of FER degradation in human KARPAS299 cells at 0.01 to 1 uM after 16 hrs by immunoblot method; type: cell-based
Chain of Tyrosine-protein kinase Fer (Homo sapiens) (P16591 whole entry, looked up): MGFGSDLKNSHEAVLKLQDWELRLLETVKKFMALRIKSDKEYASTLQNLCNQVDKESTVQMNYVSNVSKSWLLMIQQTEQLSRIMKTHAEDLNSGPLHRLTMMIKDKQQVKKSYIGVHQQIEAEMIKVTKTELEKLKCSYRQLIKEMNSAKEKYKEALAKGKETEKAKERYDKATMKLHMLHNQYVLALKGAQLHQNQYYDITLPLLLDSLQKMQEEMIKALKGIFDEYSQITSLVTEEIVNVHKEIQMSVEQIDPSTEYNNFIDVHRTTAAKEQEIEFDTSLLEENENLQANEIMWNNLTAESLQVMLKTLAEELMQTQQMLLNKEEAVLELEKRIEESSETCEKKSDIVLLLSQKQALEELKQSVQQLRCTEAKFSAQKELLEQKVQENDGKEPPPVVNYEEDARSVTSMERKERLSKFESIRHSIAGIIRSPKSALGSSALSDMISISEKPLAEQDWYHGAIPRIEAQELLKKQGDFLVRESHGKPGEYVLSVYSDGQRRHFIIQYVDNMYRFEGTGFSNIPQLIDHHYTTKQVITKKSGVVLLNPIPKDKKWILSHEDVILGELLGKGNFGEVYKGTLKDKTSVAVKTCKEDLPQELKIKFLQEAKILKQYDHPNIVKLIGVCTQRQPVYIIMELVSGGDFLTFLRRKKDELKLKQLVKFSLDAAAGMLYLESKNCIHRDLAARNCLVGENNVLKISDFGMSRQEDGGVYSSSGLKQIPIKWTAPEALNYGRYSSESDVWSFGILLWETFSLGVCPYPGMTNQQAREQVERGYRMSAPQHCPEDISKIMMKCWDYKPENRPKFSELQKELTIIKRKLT

[24] = biological target: Tyrosine-protein kinase Fer (Homo sapiens) (UniProt P16591); assay: Induction of FER degradation in human Kelly cells at 10 to 160 nM after 16 hrs by immunoblot method; type: cell-based
[25] = biological target: Ribosomal protein S6 kinase alpha-1 (Homo sapiens) (UniProt Q15418); assay: Induction of RPS6KA1 degradation in human Kelly cells at 10 to 160 nM after 16 hrs by immunoblot method; type: cell-based
[26] = biological target: Ribosomal protein S6 kinase alpha-1 (Homo sapiens) (UniProt Q15418); assay: Induction of RPS6KA1 degradation in human NCI-H3122 cells at 250 nM measured over 2 to 16 hrs by immunoblot method; type: cell-based
[27] = biological target: T2, Aurora kinase A (Homo sapiens); assay: Induction of aurora A degradation in human NCI-H3122 cells at 250 nM measured over 2 to 16 hrs by immunoblot method; type: cell-based
[28] = biological target: Tyrosine-protein kinase Fer (Homo sapiens) (UniProt P16591); assay: Induction of FER degradation in human Kelly cells at 100 nM measured over 2 to 16 hrs by immunoblot method; type: cell-based

SMILES	DC50 [1] [nM]	Activity [2]	Activity [3]	Activity [4]	Activity [5]	Activity [6]	Activity [7]	Activity [8]	Activity [9]	Activity [10]	DC50 [11] [nM]	Activity [12]	Activity [13]	Activity [14]	Activity [15]	Activity [16]	Activity [17]	Activity [18]	Activity [19]	Activity [20]	also measured
COc1cc(N2CCN(CCOCCOCCNC(=O)CNc3cccc4c3C(=O)N(C3CCC(=O)NC3=O)C4=O)CC2)ccc1Nc1ncc(Cl)c(Nc2ccccc2S(=O)(=O)C(C)C)n1 (stereo unspecified)	10	Active	Active	inactive	inactive	inactive	inactive	inactive	Active	Active	50	Active	inactive	inactive	inactive	inactive	inactive	inactive	Active	Active	Activity [21]: Active; Activity [22]: Active; Activity [23]: Active; Activity [24]: Active; Activity [25]: Active; Activity [26]: Active; Activity [27]: Active; Activity [28]: Active
Cc1cc(Nc2ncc(Cl)c(Nc3ccccc3S(=O)(=O)C(C)C)n2)c(OC(C)C)cc1C1CCN(CCOCCOCCNC(=O)CNc2cccc3c2C(=O)N(C2CCC(=O)NC2=O)C3=O)CC1 (stereo unspecified)	10	Active	Active	inactive	inactive	inactive	inactive	inactive	Active	Active	50	Active	inactive	inactive	inactive	inactive	inactive	inactive	Active	Active	Activity [21]: Active; Activity [22]: Active; Activity [23]: Active; Activity [24]: Active; Activity [25]: Active; Activity [26]: Active; Activity [27]: Active; Activity [28]: Active

Reference: ChEMBL document CHEMBL4177764 (J Med Chem, 2018)
